Data taken from ChEMBL document CHEMBL1157670, “Total synthesis and cytotoxicity evaluation of all ochratoxin A stereoisomers” (Bioorg Med Chem, 2010).

Tests used:
Type in all cases: functional, cell-based
[1] = test system: HepG2; test: Cytotoxicity against human HepG2 cells assessed as LDH release after 48 hrs by microplate reader method
In short: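 Hep G2 cells in DMEM/10% FCS, seeded 2×10^4/well, switched to serum-free after 48 h at ~80% confluence. After 24 h, compound added at 10 nM–50 µM (1 mM methanol stock) for 48 h. Cells lysed on ice with 1% Triton X-100 Tris buffer. Lysate and medium LDH read kinetically as NADH loss ([…], 10 mM pyruvate, HEPES pH 7.0) at 340 nm over 60 min at 37 °C. Released vs total LDH normalized to positive and negative controls. n = 9.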

[2] = test system: HepG2; test: Cytotoxicity against human HepG2 cells after 48 hrs by WST8 assay; details: for IC50: HepG2, 48 h
In short: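 Hep G2 cells grown in DMEM + 10% FCS (37 °C, 8.5% CO2), seeded 4×10^3/well for 48 h, then 24 h serum-free at ~80% confluence. Compound from 1 mM methanol stock, 10 nM–50 µM, 48 h, serum-free; solvent controls. Then WST-8 for 1 h at 37 °C, absorbance 450 nm, normalized to untreated control. Triplicate, three independent passages (n = 9).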

[3] = test system: HepG2; test: Induction of apoptosis in human HepG2 cells assessed as caspase 3 activation after 24 hrs by fluorescence assay; details: HepG2, 24 h
In short: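 Hep G2 cells seeded 2×10^4/well and made serum-free as for the other assays. Compound given at 10 nM–50 µM (1 mM methanol stock) for 24 h. Lysed on ice in 0.1% Triton X-100 buffer, pH 7.5, then centrifuged. Supernatant incubated 1 h at 37 °C with 8 µM DEVD-AFC in PIPES/CHAPS/DTT buffer. AFC fluorescence (ex 400/em 505 nm) quantified against an AFC standard and normalized to BCA protein. n = 9.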

Row | Structure (SMILES) | Activity [1] | Activity [2] | IC50 [2] [nM] | EC50 [3] [nM]
1 | C[C@H]1Cc2c(Cl)cc(C(=O)N[C@H](Cc3ccccc3)C(=O)O)c(O)c2C(=O)O1 [3S14R-OCHRATOXIN A] | Dose-dependent effect | Dose-dependent effect | 5000 | 3800
2 | C[C@@H]1Cc2c(Cl)cc(C(=O)N[C@@H](Cc3ccccc3)C(=O)O)c(O)c2C(=O)O1 [3R14S-OCHRATOXIN A] | Dose-dependent effect | Dose-dependent effect | 300 | 60
3 | C[C@H]1Cc2c(Cl)cc(C(=O)N[C@@H](Cc3ccccc3)C(=O)O)c(O)c2C(=O)O1 [3S14S-OCHRATOXIN A] | Dose-dependent effect | Dose-dependent effect | 400 | 80
4 | C[C@@H]1Cc2c(Cl)cc(C(=O)N[C@H](Cc3ccccc3)C(=O)O)c(O)c2C(=O)O1 [3R14R-OCHRATOXIN A] | Dose-dependent effect | Dose-dependent effect | 3200 | > 10000
